14 compounds from ChEMBL document CHEMBL1165976, “Synthesis and characterization of N,N-dialkyl and N-alkyl-N-aralkyl fenpropimorph-derived compounds as high affinity ligands for sigma receptors” (Bioorg Med Chem, 2010) can be followed below.

Broadly, the IC50 is the midpoint of a concentration-inhibition curve. High values mean weaker potency in that assay, low ones greater potency in that assay. Broadly, the Ki is the equilibrium dissociation constant of an inhibitor or competing ligand from its target.

Molecules are shown by their SMILES.

The subject of test [1] is MDA-MB-231. Briefly: Cytotoxicity against human MDA-MB-231 cells. The format is functional, cell-based.
The subject of test [2] is HT-29. Briefly: Cytotoxicity against human HT-29 cells. The format is functional, cell-based.
The test system of test [3] is DU-145. As to the kind of experiment: Cytotoxicity against human DU145 cells. The format is functional, cell-based.
The test system of test [4] is SF-268. As to the kind of experiment: Cytotoxicity against human SF268 cells. The format is functional, cell-based.
A short description of test [5]: Displacement of [3H]-ditolyl guanidine from sigma 2 receptor in rat liver membranes after 1 hr by liquid scintillation counting. The format is cell membranes, Membrane. (In general: Loss of bound radioactivity is the signal in a displacement assay; it reports binding, not function.)
For test [6], the system named is HCT-15. Briefly: Cytotoxicity against human HCT15 cells. The format is functional, cell-based.
The nature of test [7]: Cytotoxicity against human H1299 cells. It is filed as functional, cell-based. Particulars: NCI-H1299; call rule not given here.
The test system of test [8] is A549. Briefly: Cytotoxicity against human A549 cells. The format is functional, cell-based.
Test [9] deals with NCI-H460. Briefly: Cytotoxicity against human NCI-H460 cells. The format is functional, cell-based.
Test [10] deals with MCF-10A. As to the kind of experiment: Cytotoxicity against human MCF10A cells. It is filed as functional, cell-based.
Test [11] is described as follows: Selectivity ratio of Ki for sigma 2 receptor in rat liver membranes to Ki for sigma 1 receptor in guinea pig liver homogenates. It is filed as cell membranes. Particulars: Membrane.
The test system of test [12] is SK-OV-3. As to the kind of experiment: Cytotoxicity against human SKOV3 cells. It is filed as functional, cell-based.
For test [13], the system named is MCF7. Briefly: Cytotoxicity against human MCF7 cells. It is filed as functional, cell-based.
Test [14] deals with Sigma non-opioid intracellular receptor 1 (Cavia porcellus, UniProt Q60492). As to the kind of experiment: Displacement of (+)-[3H]pentazocine from sigma 1 receptor in guinea pig liver homogenates after 1 hr by liquid scintillation counting. It is filed as tissue-based. The method in brief: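 Microsomal membranes (17,000 g then 100,000 g pellets) from guinea pig liver, 25 µg/well, with 10 nM (+)-[3H]pentazocine and serial competitor concentrations for 1 h at 30°C. Filtered on 0.5% PEI-treated GF/B filters; bound label counted by liquid scintillation. Nonlinear regression, single-site fit; Ki by Cheng-Prusoff.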
Chain of Sigma non-opioid intracellular receptor 1 (Q60492 whole entry): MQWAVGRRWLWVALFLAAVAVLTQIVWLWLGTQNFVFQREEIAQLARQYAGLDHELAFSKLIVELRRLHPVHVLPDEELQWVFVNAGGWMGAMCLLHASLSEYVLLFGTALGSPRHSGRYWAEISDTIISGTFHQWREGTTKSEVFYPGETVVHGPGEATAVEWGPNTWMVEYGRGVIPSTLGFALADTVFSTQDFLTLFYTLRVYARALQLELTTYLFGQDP

Take `CCCN(CCCc1ccc([N+](=O)[O-])cc1)CCc1ccc(N)cc1`: the half-maximal inhibitory concentration (IC50) in test [1], in test [2], in [3], in [4], in test [6] and in [7] was greater than 100 µM in each case. Further, the half-inhibitory concentration (IC50) in test [8] is greater than 100 µM; in test [9], greater than 100 µM; in test [10], greater than 100 µM; in test [12], greater than 100 µM; in test [13], 88.1 µM. Moreover, the inhibitory constant (Ki) in [5] (read-out: Ki) was 0.0836 µM; in test [14] (read-out: Ki), 0.006 µM. Moreover, the Ratio Ki in test [11] amounted to 13.9.
With `CCCNCCCc1ccc(F)cc1`, the Ki in test [5] (read-out: Ki) came out at 0.23 µM; in test [14] (read-out: Ki), 0.091 µM. Further, in test [11], the Ratio Ki amounted to 2.53.
Take `CCCCN(CCCC)CCCc1ccc([N+](=O)[O-])cc1`: the half-maximal inhibitory concentration (IC50) is 57.1 µM in test [1]; greater than 100 µM in test [2]; 32.7 µM in test [3]; greater than 100 µM in test [4]; greater than 100 µM in test [6]; greater than 100 µM in test [7]. In addition, the IC50 in test [8] was greater than 100 µM; in test [9], 40.5 µM; in test [10] it was greater than 100 µM; in test [12], 27.9 µM; in test [13] it was 22.4 µM. The results for the Ki in test [5] (read-out: Ki) and in [14] (read-out: Ki) were 0.404 µM and 0.0003 µM, respectively. Besides, the Ratio Ki in [11] stood at 1350.
As to `CCCN(CCCc1ccc(F)cc1)CCc1ccc(N=[N+]=[N-])c(I)c1`, the IC50 is 21.6 µM in [1]; 36.4 µM in test [2]; 13.1 µM in test [3]; 38.8 µM in [4]; 54.1 µM in test [6]; 90.8 µM in [7]. Besides, the IC50 in [8] was greater than 100 µM; in test [9], 40.3 µM; in test [10], 88.6 µM; in test [12], greater than 100 µM; in test [13] it was 16.8 µM. For the same compound, the figures for the Ki in test [5] (read-out: Ki) and in test [14] (read-out: Ki) were 1.29 µM and 7.24 µM, respectively. Moreover, the Ratio Ki in test [11] came out at 0.178.
Regarding `CCCCN(CCCC)C(=O)CCc1ccc(F)cc1`, the Ki in [5] (read-out: Ki) was 126 µM; in [14] (read-out: Ki) it was 32.1 µM. Further, the Ratio Ki in test [11] came to 3.94.
Consider `CCCN(CCCc1ccc(F)cc1)Cc1ccc(N=[N+]=[N-])c(I)c1`, for which, in [11], the Ratio Ki was greater than 571. In addition, the Ki in test [14] (read-out: Ki) amounted to 89 µM.
`CCCN(CCCc1ccc(F)cc1)Cc1ccc(N)c(I)c1`: the Ki in test [5] (read-out: Ki) worked out at 133 µM. For the same compound, the Ratio Ki in [11] stood at 0.339.
As to `CCCNCCc1ccc([N+](=O)[O-])cc1`, the Ki stood at 53.6 µM in test [5] (read-out: Ki) and 2.25 µM in test [14] (read-out: Ki). Further, in test [11], the Ratio Ki amounted to 23.8.
For `CCCCCCCCN(CCCCCCCC)C(=O)CCc1ccc(F)cc1`, the inhibition constant Ki result is “Not Active” in [5] and 53.6 µM in test [14] (read-out: Ki).
As to `CCCN(CCCc1ccc(F)cc1)Cc1ccc(N)cc1`, the IC50 in test [1], in test [2], in test [3], in [4], in [6] and in [7] was greater than 100 µM each time. The IC50 in test [8], in [9], in test [10], in test [12] and in test [13] was greater than 100 µM each time. The results for the Ki in test [5] (read-out: Ki) and in test [14] (read-out: Ki) were 2.15 µM and 0.164 µM, respectively. For the same compound, in test [11], the Ratio Ki came out at 13.1.
With `CCCCN(CCCC)CCCc1ccc(F)cc1`, the concentration for half-maximal inhibition (IC50) in test [1], in test [2], in test [3], in [4], in [6] and in test [7] was greater than 100 µM in each case. The IC50 is greater than 100 µM in [8]; greater than 100 µM in test [9]; greater than 100 µM in [10]; 56.2 µM in [12]; greater than 100 µM in test [13]. The values for the Ki in test [5] (read-out: Ki) and in test [14] (read-out: Ki) were 0.685 µM and 0.0177 µM, respectively. The Ratio Ki in [11] turned out to be 38.7.
For `CCCCCCCCN(CCCCCCCC)CCCc1ccc(F)cc1`, the Ki in test [5] (read-out: Ki) is 1.65 µM; in test [14] (read-out: Ki), 0.665 µM. Besides, the Ratio Ki in test [11] amounted to 2.49.
Regarding `CCCN(CCCc1ccc(F)cc1)CCc1ccc(N)cc1`, the IC50 is 68.1 µM in test [1]; greater than 100 µM in [2]; greater than 100 µM in test [3]; greater than 100 µM in test [4]; greater than 100 µM in test [6]; greater than 100 µM in test [7]. The half-inhibitory concentration (IC50) in test [8] is greater than 100 µM; in [9], 44.8 µM; in test [10], greater than 100 µM; in [12], 20.2 µM; in [13] it was 41.3 µM. Moreover, the Ki in [5] (read-out: Ki) amounted to 0.12 µM; in [14] (read-out: Ki), 2.59 µM. Also, the Ratio Ki in test [11] was found to be 0.046.
Take `CCCN(Cc1cccc([N+](=O)[O-])c1)C(=O)CCc1ccc(F)cc1`: the inhibition constant Ki in test [5] (read-out: Ki) is 236 µM; in test [14], “Not Active”.
